Results published in ChEMBL document CHEMBL1126928, “N-(1-arylpropionyl)-4-aryltetrahydropyridines, a new class of high-affinity selective sigma receptor ligands” (J Med Chem, 1993).
pIC50: −log10 of the molar value.

How the values were obtained:
D(2) dopamine receptor [1] = target: T1, D(2) dopamine receptor (Bos taurus, UniProt P20288); experiment: Binding affinity against Dopamine receptor D2 in bovine striatal homogenate using 200 pM [3H]- spiperone and 250 nM unlabeled ketanserin
Method in brief: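 Bovine striatal homogenate, run like the σ assay, with 200 pM [³H]spiperone (21.2 Ci/mmol). Incubation buffer pH 7.40 containing 250 nM ketanserin to block 5-HT2 binding. Measured by filtration and scintillation counting. Results given as IC50.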

[2] = target: T2, Serotonin 1 (5-HT1) receptor (Rattus norvegicus) (UniProt P28564+P30940+P19327+P28565); experiment: Percent inhibition of binding of 3.0 nM [3H]5-HT to 5-hydroxytryptamine 1 receptor in rat caudate membranes at 10 e -5 M.; type: cell membranes; conditions: Membrane
Method in brief: (§1)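 Rat caudate membranes incubated with 3.0 nM [3H]-5-HT binoxalate. Percent inhibition recorded at 10^-5 M test compound, with nonspecific binding set with 10 μM unlabeled 5-HT.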

[3] = target: T3, Serotonin 2 (5-HT2) receptor (Rattus norvegicus) (UniProt P30994+P08909+P14842); experiment: Percent inhibition of binding of 1.0 nM [3H]-ketanserin to 5-hydroxytryptamine 2 receptor in rat cortical membranes at 10 e-5 M.; type: cell membranes; conditions: Membrane
T3 sequence (P08909 whole entry, looked up): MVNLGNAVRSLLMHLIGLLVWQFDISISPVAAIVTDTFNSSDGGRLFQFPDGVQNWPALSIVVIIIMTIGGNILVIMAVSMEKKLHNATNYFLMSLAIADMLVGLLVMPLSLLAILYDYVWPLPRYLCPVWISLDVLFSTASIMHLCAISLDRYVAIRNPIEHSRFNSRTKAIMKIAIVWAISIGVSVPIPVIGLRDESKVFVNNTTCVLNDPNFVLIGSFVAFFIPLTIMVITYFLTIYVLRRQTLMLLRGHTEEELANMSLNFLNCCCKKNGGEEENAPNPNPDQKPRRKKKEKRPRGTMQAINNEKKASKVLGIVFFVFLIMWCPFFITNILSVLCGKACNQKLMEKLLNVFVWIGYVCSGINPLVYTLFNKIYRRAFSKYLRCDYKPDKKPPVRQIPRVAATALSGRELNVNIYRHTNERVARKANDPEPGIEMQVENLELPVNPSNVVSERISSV
T3 sequence (P14842 whole entry, looked up): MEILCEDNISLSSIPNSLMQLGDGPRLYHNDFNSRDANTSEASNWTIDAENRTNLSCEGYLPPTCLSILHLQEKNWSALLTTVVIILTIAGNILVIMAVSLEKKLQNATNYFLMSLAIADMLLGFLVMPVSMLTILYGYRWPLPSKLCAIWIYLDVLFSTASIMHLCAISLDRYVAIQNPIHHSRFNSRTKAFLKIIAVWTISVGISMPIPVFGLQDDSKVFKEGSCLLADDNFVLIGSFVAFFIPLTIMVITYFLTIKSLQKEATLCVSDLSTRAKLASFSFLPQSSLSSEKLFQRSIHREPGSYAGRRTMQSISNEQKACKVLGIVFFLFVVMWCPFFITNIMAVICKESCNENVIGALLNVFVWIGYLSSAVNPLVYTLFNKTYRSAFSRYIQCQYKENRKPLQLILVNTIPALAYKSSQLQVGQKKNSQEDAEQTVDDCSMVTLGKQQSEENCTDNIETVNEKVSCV
T3 sequence (P30994 whole entry, looked up): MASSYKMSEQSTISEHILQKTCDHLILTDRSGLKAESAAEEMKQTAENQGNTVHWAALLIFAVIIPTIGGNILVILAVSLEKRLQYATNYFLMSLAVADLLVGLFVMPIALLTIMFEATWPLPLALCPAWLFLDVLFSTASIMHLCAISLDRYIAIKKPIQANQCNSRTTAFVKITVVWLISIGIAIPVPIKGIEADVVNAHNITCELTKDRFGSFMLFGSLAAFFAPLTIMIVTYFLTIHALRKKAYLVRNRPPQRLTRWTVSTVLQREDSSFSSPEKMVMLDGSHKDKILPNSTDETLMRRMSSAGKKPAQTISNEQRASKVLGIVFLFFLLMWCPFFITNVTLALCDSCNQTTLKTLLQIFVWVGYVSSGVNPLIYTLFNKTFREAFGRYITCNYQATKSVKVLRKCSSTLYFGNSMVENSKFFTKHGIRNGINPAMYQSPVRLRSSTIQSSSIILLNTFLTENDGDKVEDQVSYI
Method in brief: (§2)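 1.0 nM [3H]ketanserin bound to rat cortical membranes. Percent inhibition measured at 10^-5 M test compound, with nonspecific binding defined by 10 μM methysergide.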

[4] = target: D(1A) dopamine receptor (Rattus norvegicus) (UniProt P18901); experiment: Binding affinity for dopamine receptor D1 in rat striatal membranes using 500 pM [3H]- SCH 23390 radioligand; type: cell membranes; conditions: Striatum; Membrane
Chain of D(1A) dopamine receptor (Rattus norvegicus) (P18901 whole entry): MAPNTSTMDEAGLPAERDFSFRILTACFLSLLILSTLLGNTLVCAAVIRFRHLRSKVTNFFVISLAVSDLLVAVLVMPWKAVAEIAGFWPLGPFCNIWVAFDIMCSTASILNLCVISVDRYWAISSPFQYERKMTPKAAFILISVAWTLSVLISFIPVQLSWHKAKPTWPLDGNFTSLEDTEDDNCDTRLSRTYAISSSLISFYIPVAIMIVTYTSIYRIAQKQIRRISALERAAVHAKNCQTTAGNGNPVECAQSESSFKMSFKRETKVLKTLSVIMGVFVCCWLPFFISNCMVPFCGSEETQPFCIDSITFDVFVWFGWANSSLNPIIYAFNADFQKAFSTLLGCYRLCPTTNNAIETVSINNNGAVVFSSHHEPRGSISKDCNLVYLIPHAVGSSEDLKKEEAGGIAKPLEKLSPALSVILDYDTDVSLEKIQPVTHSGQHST
Method in brief: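 Test compound at 10^-5 M, reported as percent inhibition of 500 pM [3H]SCH 23390 binding to rat striatal membranes. Nonspecific binding defined with 100 nM unlabeled SCH 23390.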

[5] = target: Glutamate receptor ionotropic, NMDA 2C (Rattus norvegicus) (UniProt Q00961); experiment: Binding affinity for Phencyclidine receptor (1 uM) using 2 nM [3H]- TCP radioligand.
Chain of Glutamate receptor ionotropic, NMDA 2C (Rattus norvegicus) (Q00961 20-1237 limits assumed): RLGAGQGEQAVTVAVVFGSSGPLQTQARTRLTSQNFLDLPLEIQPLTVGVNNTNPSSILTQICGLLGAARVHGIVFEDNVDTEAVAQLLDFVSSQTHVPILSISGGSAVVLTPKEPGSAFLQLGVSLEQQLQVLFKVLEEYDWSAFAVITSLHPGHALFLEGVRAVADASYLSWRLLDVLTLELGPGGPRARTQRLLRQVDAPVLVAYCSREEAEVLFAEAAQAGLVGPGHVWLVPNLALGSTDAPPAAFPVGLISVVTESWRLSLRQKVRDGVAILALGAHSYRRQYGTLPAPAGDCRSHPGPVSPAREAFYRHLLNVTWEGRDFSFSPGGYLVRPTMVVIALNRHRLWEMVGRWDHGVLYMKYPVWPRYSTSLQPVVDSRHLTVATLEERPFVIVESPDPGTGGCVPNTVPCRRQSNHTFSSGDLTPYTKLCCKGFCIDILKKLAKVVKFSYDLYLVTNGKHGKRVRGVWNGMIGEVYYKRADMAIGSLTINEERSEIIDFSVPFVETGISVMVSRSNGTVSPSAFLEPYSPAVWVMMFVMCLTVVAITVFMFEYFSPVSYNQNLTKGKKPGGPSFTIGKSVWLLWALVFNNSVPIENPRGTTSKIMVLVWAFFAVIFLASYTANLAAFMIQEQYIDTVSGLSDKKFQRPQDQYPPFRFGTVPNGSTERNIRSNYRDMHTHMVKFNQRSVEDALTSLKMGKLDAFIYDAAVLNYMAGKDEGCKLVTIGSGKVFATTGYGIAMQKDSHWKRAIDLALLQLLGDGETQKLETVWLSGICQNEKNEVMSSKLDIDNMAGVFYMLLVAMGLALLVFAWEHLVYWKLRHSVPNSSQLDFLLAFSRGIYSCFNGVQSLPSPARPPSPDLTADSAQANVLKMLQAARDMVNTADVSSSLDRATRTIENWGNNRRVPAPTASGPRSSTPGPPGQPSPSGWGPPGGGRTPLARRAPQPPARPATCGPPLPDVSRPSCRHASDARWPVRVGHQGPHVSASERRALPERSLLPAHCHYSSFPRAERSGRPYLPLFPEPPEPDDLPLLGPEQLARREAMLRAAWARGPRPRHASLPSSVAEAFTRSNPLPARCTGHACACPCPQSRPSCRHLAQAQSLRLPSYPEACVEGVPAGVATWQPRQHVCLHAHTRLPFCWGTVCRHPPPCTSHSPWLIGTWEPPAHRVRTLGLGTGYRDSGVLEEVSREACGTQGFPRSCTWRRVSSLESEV
Method in brief: (§3)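 Test compound at 10^-5 M, reported as percent inhibition of 2 nM [3H]TCP binding. Binding defined with 1 μM PCP.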

[6] = target: T2, Serotonin 1 (5-HT1) receptor (Rattus norvegicus); experiment: Percent inhibition of binding of 3.0 nM [3H]5-HT to 5-hydroxytryptamine 1 receptor in rat caudate membranes at 10 e -5 M; type: cell membranes; conditions: Membrane; method in brief: as §1
[7] = target: T3, Serotonin 2 (5-HT2) receptor (Rattus norvegicus); experiment: Percent inhibition of binding of 1.0 nM [3H]ketanserin to 5-hydroxytryptamine 2 receptor in rat cortical membranes at 10 e -5 M; type: cell membranes; conditions: Membrane; method in brief: as §2
[8] = target: Glutamate receptor ionotropic, NMDA 2C (Rattus norvegicus) (UniProt Q00961); experiment: Binding affinity for Phencyclidine receptor (1 uM) using 2 nM [3H]- TCP radioligand; method in brief: as §3
Rattus norvegicus = species: Rattus norvegicus; experiment: Binding affinity against Phencyclidine receptor (1 uM) using 2 nM [3H]- TCP radioligand; method in brief: as §3
D(2) dopamine receptor [9] = target: T1, D(2) dopamine receptor; experiment: Inhibition of binding against Dopamine receptor D2 in bovine striatal homogenate using 200 pM [3H]- spiperone and 250 nM unlabeled ketanserin

T1 sequence (P20288 whole entry): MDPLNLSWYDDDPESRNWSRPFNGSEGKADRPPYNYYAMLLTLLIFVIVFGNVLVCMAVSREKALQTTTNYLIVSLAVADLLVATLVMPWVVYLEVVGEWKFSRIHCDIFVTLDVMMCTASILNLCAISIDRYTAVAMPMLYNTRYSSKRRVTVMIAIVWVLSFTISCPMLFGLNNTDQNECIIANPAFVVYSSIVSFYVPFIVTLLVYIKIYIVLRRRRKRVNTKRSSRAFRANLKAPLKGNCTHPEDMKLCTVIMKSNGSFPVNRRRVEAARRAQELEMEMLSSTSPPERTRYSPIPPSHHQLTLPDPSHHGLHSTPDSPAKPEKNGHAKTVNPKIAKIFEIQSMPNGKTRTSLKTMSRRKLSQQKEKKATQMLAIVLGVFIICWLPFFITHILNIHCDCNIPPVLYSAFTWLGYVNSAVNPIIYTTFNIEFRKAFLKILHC

Question: How did the pIC50 (D(2) dopamine receptor [1]) turn out when CCN(CC)CCC(=O)c1ccccc1 was run?
Answer: < 5.30

Question: O=C(CCN1CC=C(c2ccc(F)cc2)CC1)c1ccc(F)cc1 was tested. Which pIC50 (D(2) dopamine receptor [1]) did it give?
Answer: < 5.00

Question: How did the pIC50 (D(2) dopamine receptor [1]) turn out when CN(C)CCC(=O)c1ccccc1 was run?
Answer: < 5.30

Question: What does the source list for O=C(CCN1CC=C(c2ccc(Cl)cc2)CC1)c1ccccc1?
Answer: inhibition [2]: 72.4%; inhibition [3]: 96.9%; pIC50 (D(2) dopamine receptor [1]): < 5.30; Binding affinity [4]: 19; Binding affinity [5]: 0

Question: O=C(CCN1CC=C(c2ccc(Cl)cc2)CC1)c1ccc(Cl)cc1 was tested. Which inhibition [6] did it give?
Answer: 49.5%

Question: What about the inhibition [7] of the same compound?
Answer: 84%

Question: What about the pIC50 (D(2) dopamine receptor [1]) of the same compound?
Answer: < 5.30

Question: What about the Binding affinity [4] of the same compound?
Answer: 31.6

Question: And the Binding affinity [8]?
Answer: 5.8

Question: c1ccc(CCCCN2CCC(c3ccccc3)CC2)cc1 was tested. Which pIC50 (D(2) dopamine receptor [1]) did it give?
Answer: 6.47

Question: O=C(CCN1CC=C(c2ccc(Cl)cc2)CC1)c1ccccc1F was tested. Which pIC50 (D(2) dopamine receptor [1]) did it give?
Answer: < 5.30

Question: Which inhibition [6] does the source give for O=C(CCN1CC=C(c2ccc(F)cc2)CC1)c1ccccc1 here?
Answer: 64.5%

Question: What about the inhibition [7] of the same compound?
Answer: 94.8%

Question: And the pIC50 (D(2) dopamine receptor [1])?
Answer: < 5.30

Question: And the inhibition [4]?
Answer: 23.9%

Question: What about the inhibition (Rattus norvegicus) of the same compound?
Answer: 0%

Question: O=C(CCN1CC=C(c2ccc(Cl)cc2)CC1)c1ccc(F)cc1 was tested. Which pIC50 (D(2) dopamine receptor [1]) did it give?
Answer: < 5.30

Question: How did the pIC50 (D(2) dopamine receptor [1]) turn out when O=C(CCN1CC=C(c2ccc(F)cc2)CC1)c1ccc(Cl)cc1 was run?
Answer: < 4.82

Question: Clc1ccc(C2=CCNCC2)cc1 was tested. Which pIC50 (D(2) dopamine receptor [1]) did it give?
Answer: < 5.30

Question: C1=C(c2ccccc2)CCNC1 was tested. Which pIC50 (D(2) dopamine receptor [1]) did it give?
Answer: < 5.30

Question: With O=C(CCN1CC=C(c2ccc(Cl)cc2)CC1)c1ccc(F)c(F)c1 as the compound, how does the pIC50 (D(2) dopamine receptor [1]) read?
Answer: < 5.30

Question: With CCCN(CCC)CCC(=O)c1ccccc1 as the compound, how does the pIC50 (D(2) dopamine receptor [1]) read?
Answer: < 5.30

Question: COc1ccc(C(=O)CCN2CC=C(c3ccc(Cl)cc3)CC2)cc1OC was tested. Which pIC50 (D(2) dopamine receptor [1]) did it give?
Answer: < 5.30

Question: N#Cc1ccc(C(=O)CC2CCN(CC3CC3)CC2)cc1 was tested. Which pIC50 (D(2) dopamine receptor [9]) did it give?
Answer: < 6.00

Question: With O=C(CCN1CC=C(c2ccc(F)cc2)CC1)c1ccc(Br)cc1 as the compound, how does the pIC50 (D(2) dopamine receptor [1]) read?
Answer: < 4.89

Question: With O=C(CCN1CC=C(c2ccccc2)CC1)c1ccccc1 as the compound, how does the pIC50 (D(2) dopamine receptor [1]) read?
Answer: < 5.30

Question: With O=C(CCN1CCC(c2ccccc2)CC1)c1ccccc1 as the compound, how does the pIC50 (D(2) dopamine receptor [1]) read?
Answer: < 5.30

Question: With O=C(CCN1CC=C(c2ccc(Cl)cc2)CC1)c1ccc(Cl)c(Cl)c1 as the compound, how does the pIC50 (D(2) dopamine receptor [1]) read?
Answer: < 5.30

Question: O=C(CCN1CC=C(c2ccc(Cl)cc2)CC1)c1ccc(Br)cc1 was tested. Which pIC50 (D(2) dopamine receptor [1]) did it give?
Answer: < 5.30

Question: O=C(CCN1CC=C(c2ccc(Cl)cc2)CC1)c1ccc2c(c1)OCO2 was tested. Which pIC50 (D(2) dopamine receptor [1]) did it give?
Answer: < 5.30
